Laboratory results as given in ChEMBL document CHEMBL5303300, “EUbOPEN Chemogenomics Library - Multiplex” (2023).
Values joined by “and” are separate entries in the source; they are usually repeats but may differ in a detail not shown here. Equal values may be shown once.

Key:
Format in all cases: toxicity, cell-based
[1] = test system: U2OS; test: Multiplex assay against U2OS; details: human, number of replicates 2
Outline: (§1)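 Tubulin, mitochondrial-mass and membrane-permeability phenotypes are per cents of healthy-nucleus cells. Cells were gated by CellPathfinder machine learning into Hoechst high-intensity objects or normal cells, normal cells into healthy, pyknosed or fragmented nuclei, and pyknosed cells into mitotic or apoptotic. Before that, live cells stained at seeding with Hoechst33342, BioTracker Green Microtubule Cytoskeleton Dye, MitoTracker Red and Annexin V Alexa Fluor 680 were imaged on a CQ1 microscope at 37°C and 5% CO2 after compound addition.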

[2] = test system: Fibroblast; test: Multiplex assay against human fibroblast; details: number of replicates 2; outline: as §1
[3] = test system: HEK-293T; test: Multiplex assay against HEK293T; details: human, number of replicates 2; outline: as §1
[4] = 12 h, 1 µM, compound concentration 1 uM
[5] = 12 h, 10 µM, compound concentration 10 uM
[6] = 24 h, 1 µM, compound concentration 1 uM
[7] = 24 h, 10 µM, compound concentration 10 uM
[8] = 48 h, 1 µM, compound concentration 1 uM
[9] = 48 h, 10 µM, compound concentration 10 uM

CN(C)CCCN1c2ccccc2Sc2ccc(Cl)cc21.Cl [CHLORPROMAZINE HYDROCHLORIDE]
Population Healthy Nuclei (%) [1, 4]: 42% and 81% | Population Hoechst High Intensity Objects (%) [1, 4]: 0% | Population Membrane Permeable-Phenotype (%) [1, 4]: 0% and 1% | Population Mitochondria Different-Phenotype (%) [1, 4]: 0% and 2% | Population Normal (%) [1, 4]: 100% | Population Pyknosed Nuclei (%) [1, 4]: 7% and 15% | Population Tubulin-Different-Phenotype (%) [1, 4]: 100% and 81% | Population Healthy Nuclei (%) [1, 5]: 49% and 77% | Population Hoechst High Intensity Objects (%) [1, 5]: 0% and 1% | Population Membrane Permeable-Phenotype (%) [1, 5]: 6% and 3% | Population Mitotic Cells (%) [1, 5]: 80% and 36% | Population Normal (%) [1, 5]: 100% and 98% | Population Pyknosed Nuclei (%) [1, 5]: 8% and 17% | Population Tubulin-Different-Phenotype (%) [1, 5]: 36% and 42% | Population Healthy Nuclei (%) [1, 6]: 53% and 88% | Population Hoechst High Intensity Objects (%) [1, 6]: 0% | Population Membrane Permeable-Phenotype (%) [1, 6]: 0% and 2% | Population Mitochondria Different-Phenotype (%) [1, 6]: 0% and 1% | Population Mitotic Cells (%) [1, 6]: 0% and 24% | Population Normal (%) [1, 6]: 100% | Population Pyknosed Nuclei (%) [1, 6]: 0% and 9% | Population Tubulin-Different-Phenotype (%) [1, 6]: 87% and 85% | Population Apoptotic (%) [1, 7]: 63% and 64% | Population Healthy Nuclei (%) [1, 7]: 39% and 73% | Population Hoechst High Intensity Objects (%) [1, 7]: 0% | Population Membrane Permeable-Phenotype (%) [1, 7]: 3% | Population Mitochondria Different-Phenotype (%) [1, 7]: 12% and 19% | Population Mitotic Cells (%) [1, 7]: 36% and 35% | Population Normal (%) [1, 7]: 100% and 99% | Population Pyknosed Nuclei (%) [1, 7]: 14% and 20% | Population Tubulin-Different-Phenotype (%) [1, 7]: 32% and 51% | Population Healthy Nuclei (%) [1, 8]: 55% and 88% | Population Hoechst High Intensity Objects (%) [1, 8]: 0% | Population Normal (%) [1, 8]: 100% | Population Pyknosed Nuclei (%) [1, 8]: 3% and 7% | Population Tubulin-Different-Phenotype (%) [1, 8]: 100% and 88% | Population Apoptotic (%) [1, 9]: 92% and 74% | Population Healthy Nuclei (%) [1, 9]: 34% and 66% | Population Hoechst High Intensity Objects (%) [1, 9]: 0% | Population Membrane Permeable-Phenotype (%) [1, 9]: 7% and 4% | Population Mitochondria Different-Phenotype (%) [1, 9]: 7% | Population Normal (%) [1, 9]: 100% and 99% | Population Pyknosed Nuclei (%) [1, 9]: 16% and 24% | Population Tubulin-Different-Phenotype (%) [1, 9]: 51% and 55% | Population Apoptotic (%) [2, 4]: 40% and 38% | Population Fragmented Nuclei (%) [2, 4]: 16% and 14% | Population Healthy Nuclei (%) [2, 4]: 51% and 64% | Population Hoechst High Intensity Objects (%) [2, 4]: 0% | Population Membrane Permeable-Phenotype (%) [2, 4]: 7% and 5% | Population Mitochondria Different-Phenotype (%) [2, 4]: 1% and 2% | Population Mitotic Cells (%) [2, 4]: 59% and 61% | Population Normal (%) [2, 4]: 100% | Population Pyknosed Nuclei (%) [2, 4]: 32% and 21% | Population Tubulin-Different-Phenotype (%) [2, 4]: 14% and 13% | Total Cell Count [2, 4]: 190 and 200 | Population Apoptotic (%) [2, 5]: 52% and 41% | Population Fragmented Nuclei (%) [2, 5]: 15% and 22% | Population Healthy Nuclei (%) [2, 5]: 65% and 62% | Population Hoechst High Intensity Objects (%) [2, 5]: 0% | Population Membrane Permeable-Phenotype (%) [2, 5]: 5% and 1% | Population Mitochondria Different-Phenotype (%) [2, 5]: 5% and 9% | Population Mitotic Cells (%) [2, 5]: 47% and 58% | Population Normal (%) [2, 5]: 99% and 100% | Population Pyknosed Nuclei (%) [2, 5]: 19% and 14% | Population Tubulin-Different-Phenotype (%) [2, 5]: 45% and 36% | Total Cell Count [2, 5]: 187 and 323 | Population Apoptotic (%) [2, 6]: 64% and 46% | Population Fragmented Nuclei (%) [2, 6]: 15% and 17% | Population Healthy Nuclei (%) [2, 6]: 58% and 66% | Population Hoechst High Intensity Objects (%) [2, 6]: 0% | Population Membrane Permeable-Phenotype (%) [2, 6]: 13% and 6% | Population Mitochondria Different-Phenotype (%) [2, 6]: 1% and 3% | Population Mitotic Cells (%) [2, 6]: 35% and 53% | Population Normal (%) [2, 6]: 100% | Population Pyknosed Nuclei (%) [2, 6]: 25% and 16% | Population Tubulin-Different-Phenotype (%) [2, 6]: 23% and 12% | Total Cell Count [2, 6]: 206 and 196 | Population Apoptotic (%) [2, 7]: 80% and 58% | Population Fragmented Nuclei (%) [2, 7]: 15% and 24% | Population Healthy Nuclei (%) [2, 7]: 72% and 65% | Population Hoechst High Intensity Objects (%) [2, 7]: 1% | Population Membrane Permeable-Phenotype (%) [2, 7]: 2% and 1% | Population Mitochondria Different-Phenotype (%) [2, 7]: 16% and 15% | Population Mitotic Cells (%) [2, 7]: 19% and 41% | Population Normal (%) [2, 7]: 98% | Population Pyknosed Nuclei (%) [2, 7]: 11% and 10% | Population Tubulin-Different-Phenotype (%) [2, 7]: 49% and 42% | Total Cell Count [2, 7]: 187 and 299 | Population Apoptotic (%) [2, 8]: 82% and 60% | Population Fragmented Nuclei (%) [2, 8]: 19% and 15% | Population Healthy Nuclei (%) [2, 8]: 60% and 71% | Population Hoechst High Intensity Objects (%) [2, 8]: 0% | Population Membrane Permeable-Phenotype (%) [2, 8]: 7% and 4% | Population Mitochondria Different-Phenotype (%) [2, 8]: 4% and 1% | Population Mitotic Cells (%) [2, 8]: 17% and 39% | Population Normal (%) [2, 8]: 99% | Population Pyknosed Nuclei (%) [2, 8]: 20% and 12% | Total Cell Count [2, 8]: 195 and 226 | Population Apoptotic (%) [2, 9]: 73% and 90% | Population Fragmented Nuclei (%) [2, 9]: 23% and 32% | Population Healthy Nuclei (%) [2, 9]: 67% and 57% | Population Hoechst High Intensity Objects (%) [2, 9]: 1% and 0% | Population Membrane Permeable-Phenotype (%) [2, 9]: 2% | Population Mitochondria Different-Phenotype (%) [2, 9]: 5% and 7% | Population Mitotic Cells (%) [2, 9]: 26% and 9% | Population Normal (%) [2, 9]: 99% | Population Pyknosed Nuclei (%) [2, 9]: 9% | Population Tubulin-Different-Phenotype (%) [2, 9]: 33% and 34% | Total Cell Count [2, 9]: 201 and 323 | Population Apoptotic (%) [3, 4]: 54% and 40% | Population Fragmented Nuclei (%) [3, 4]: 3% and 4% | Population Healthy Nuclei (%) [3, 4]: 81% and 82% | Population Hoechst High Intensity Objects (%) [3, 4]: 13% and 8% | Population Membrane Permeable-Phenotype (%) [3, 4]: 1% and 2% | Population Mitochondria Different-Phenotype (%) [3, 4]: 25% and 15% | Population Mitotic Cells (%) [3, 4]: 45% and 59% | Population Normal (%) [3, 4]: 86% and 91% | Population Pyknosed Nuclei (%) [3, 4]: 14% and 12% | Population Tubulin-Different-Phenotype (%) [3, 4]: 53% and 48% | Total Cell Count [3, 4]: 443 and 595 | Population Apoptotic (%) [3, 5]: 55% | Population Fragmented Nuclei (%) [3, 5]: 1% and 2% | Population Healthy Nuclei (%) [3, 5]: 80% and 78% | Population Hoechst High Intensity Objects (%) [3, 5]: 9% and 6% | Population Membrane Permeable-Phenotype (%) [3, 5]: 2% | Population Mitochondria Different-Phenotype (%) [3, 5]: 40% and 53% | Population Mitotic Cells (%) [3, 5]: 44% | Population Normal (%) [3, 5]: 90% and 93% | Population Pyknosed Nuclei (%) [3, 5]: 17% and 19% | Population Tubulin-Different-Phenotype (%) [3, 5]: 83% and 88% | Total Cell Count [3, 5]: 580 and 531 | Population Apoptotic (%) [3, 6]: 57% and 47% | Population Fragmented Nuclei (%) [3, 6]: 7% and 5% | Population Healthy Nuclei (%) [3, 6]: 80% and 88% | Population Hoechst High Intensity Objects (%) [3, 6]: 5% and 7% | Population Membrane Permeable-Phenotype (%) [3, 6]: 1% | Population Mitochondria Different-Phenotype (%) [3, 6]: 12% and 4% | Population Mitotic Cells (%) [3, 6]: 42% and 52% | Population Normal (%) [3, 6]: 94% and 92% | Population Pyknosed Nuclei (%) [3, 6]: 11% and 6% | Population Tubulin-Different-Phenotype (%) [3, 6]: 36% and 29% | Total Cell Count [3, 6]: 621 and 951 | Population Apoptotic (%) [3, 7]: 67% and 63% | Population Fragmented Nuclei (%) [3, 7]: 4% | Population Healthy Nuclei (%) [3, 7]: 81% and 82% | Population Hoechst High Intensity Objects (%) [3, 7]: 6% and 9% | Population Membrane Permeable-Phenotype (%) [3, 7]: 1% | Population Mitochondria Different-Phenotype (%) [3, 7]: 46% and 48% | Population Mitotic Cells (%) [3, 7]: 32% and 36% | Population Normal (%) [3, 7]: 93% and 90% | Population Pyknosed Nuclei (%) [3, 7]: 14% and 13% | Population Tubulin-Different-Phenotype (%) [3, 7]: 86% and 82% | Total Cell Count [3, 7]: 619 and 581 | Population Apoptotic (%) [3, 8]: 31% and 16% | Population Fragmented Nuclei (%) [3, 8]: 9% and 8% | Population Healthy Nuclei (%) [3, 8]: 85% and 87% | Population Hoechst High Intensity Objects (%) [3, 8]: 8% and 10% | Population Membrane Permeable-Phenotype (%) [3, 8]: 5% and 3% | Population Mitochondria Different-Phenotype (%) [3, 8]: 1% and 0% | Population Mitotic Cells (%) [3, 8]: 68% and 83% | Population Normal (%) [3, 8]: 91% and 89% | Population Pyknosed Nuclei (%) [3, 8]: 5% and 3% | Population Tubulin-Different-Phenotype (%) [3, 8]: 14% and 11% | Total Cell Count [3, 8]: 1435 and 2116 | Population Apoptotic (%) [3, 9]: 44% and 58% | Population Fragmented Nuclei (%) [3, 9]: 5% and 6% | Population Healthy Nuclei (%) [3, 9]: 86% and 85% | Population Hoechst High Intensity Objects (%) [3, 9]: 9% and 10% | Population Membrane Permeable-Phenotype (%) [3, 9]: 4% and 6% | Population Mitochondria Different-Phenotype (%) [3, 9]: 8% and 12% | Population Mitotic Cells (%) [3, 9]: 55% and 41% | Population Normal (%) [3, 9]: 90% and 89% | Population Pyknosed Nuclei (%) [3, 9]: 8% | Population Tubulin-Different-Phenotype (%) [3, 9]: 64% and 60% | Total Cell Count [3, 9]: 952 and 839
